Activity calls are given as the source filed them. No cut-off for these calls is given here.
Key:
MONO-MAC-6 [1] = test: Upregulation of IL23A mRNA expression level in LPS-stimulated human MONO-MAC-6 cells at 5 uM preincubated for 30 mins followed by LPS stimulation measured after 1 hr by qRT-PCR method (reference value: 1.10); assay type: functional
MONO-MAC-6 [2] = test: Downregulation of IL23A mRNA expression level in human MONO-MAC-6 cells at 5 uM incubated for 30 mins measured after 6 hrs by qRT-PCR method relative to control; assay type: functional
MONO-MAC-6 [3] = test: Upregulation of IL23A mRNA expression level in human MONO-MAC-6 cells at 5 uM incubated for 30 mins measured after 1 hr by qRT-PCR method relative to control; assay type: functional
MONO-MAC-6 [4] = test: Downregulation of IL-6 mRNA expression level in human MONO-MAC-6 cells at 5 uM incubated for 30 mins measured after 4 hrs by qRT-PCR method relative to control; assay type: functional
MONO-MAC-6 [5] = test: Downregulation of IL23A mRNA expression level in human MONO-MAC-6 cells at 5 uM incubated for 30 mins measured after 2 hrs by qRT-PCR method relative to control; assay type: functional
MONO-MAC-6 [6] = test: Upregulation of CCL4 mRNA expression level in LPS-stimulated human MONO-MAC-6 cells at 5 uM preincubated for 30 mins followed by LPS stimulation measured after 4 hrs by oligonucleotide array hybridization assay (reference value: 18.52); assay type: functional
[7] = target: T1, Sphingomyelin phosphodiesterase (Homo sapiens) (UniProt P17405); test: Inhibition of mmLDL-stimulated acid sphingomyelinase in human PBMC lysates up to 2 uM preincubated for 30 mins followed by mmLDL stimulation measured after 4 hrs by YO-PRO-1/Hoechst 33342 staining based assay
T1 sequence (whole entry): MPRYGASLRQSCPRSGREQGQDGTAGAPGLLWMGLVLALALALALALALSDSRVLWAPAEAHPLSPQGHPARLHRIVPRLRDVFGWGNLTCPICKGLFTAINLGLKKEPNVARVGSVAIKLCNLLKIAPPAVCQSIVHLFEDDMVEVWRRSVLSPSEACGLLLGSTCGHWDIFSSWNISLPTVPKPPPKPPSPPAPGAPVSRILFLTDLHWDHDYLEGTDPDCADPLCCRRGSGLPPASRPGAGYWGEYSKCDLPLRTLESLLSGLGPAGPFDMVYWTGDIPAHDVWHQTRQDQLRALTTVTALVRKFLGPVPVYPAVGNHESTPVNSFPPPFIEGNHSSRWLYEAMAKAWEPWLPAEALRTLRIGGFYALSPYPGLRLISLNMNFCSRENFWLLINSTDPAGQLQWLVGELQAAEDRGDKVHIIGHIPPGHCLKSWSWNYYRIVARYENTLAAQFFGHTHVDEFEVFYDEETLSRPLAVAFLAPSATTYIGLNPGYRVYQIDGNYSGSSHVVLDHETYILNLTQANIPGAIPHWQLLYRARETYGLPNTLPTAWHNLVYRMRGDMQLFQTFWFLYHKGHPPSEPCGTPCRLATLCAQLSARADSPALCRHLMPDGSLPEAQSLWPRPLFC

[8] = target: T1, Sphingomyelin phosphodiesterase (Homo sapiens); test: Inhibition of mmLDL-stimulated acid sphingomyelinase in human PBMC lysates at 100 uM preincubated for 30 mins followed by mmLDL stimulation measured after 4 hrs by YO-PRO-1/Hoechst 33342 staining based assay
MONO-MAC-6 [9] = test: Upregulation of TNFalpha mRNA expression level in LPS-stimulated human MONO-MAC-6 cells at 5 uM preincubated for 30 mins followed by LPS stimulation measured after 4 hrs by qRT-PCR method (reference value: 4.32); assay type: functional
MONO-MAC-6 [10] = test: Downregulation of CCL4 mRNA expression level in human MONO-MAC-6 cells at 5 uM incubated for 30 mins measured after 6 hrs by oligonucleotide array hybridization assay relative to control; assay type: functional
Method in brief: (§1)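 Total RNA was isolated, transcribed and labeled with DY-647 dye, then co-hybridized with DY-548-labeled cDNA from untreated cells on an inflammation oligonucleotide chip (780 gene probes). Differential expression >1.5 was taken as significant.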

MONO-MAC-6 [11] = test: Downregulation of TNFalpha mRNA expression level in LPS-stimulated human MONO-MAC-6 cells at 5 uM preincubated for 30 mins followed by LPS stimulation measured after 6 hrs by qRT-PCR method (reference value: 2.17); assay type: functional
MONO-MAC-6 [12] = test: Downregulation of CXCL10 mRNA expression level in human MONO-MAC-6 cells at 5 uM incubated for 30 mins measured after 6 hrs by oligonucleotide array hybridization assay relative to control; assay type: functional; method in brief: as §1
MONO-MAC-6 [13] = test: Downregulation of PTX3 mRNA expression level in human MONO-MAC-6 cells at 5 uM incubated for 30 mins measured after 1 hr by oligonucleotide array hybridization assay relative to control; assay type: functional; method in brief: as §1
MONO-MAC-6 [14] = test: Upregulation of CXCL10 mRNA expression level in LPS-stimulated human MONO-MAC-6 cells at 5 uM preincubated for 30 mins followed by LPS stimulation measured after 2 hrs by oligonucleotide array hybridization assay (reference value: 1.73); assay type: functional
MONO-MAC-6 [15] = test: Upregulation of CXCL10 mRNA expression level in human MONO-MAC-6 cells at 5 uM incubated for 30 mins measured after 2 hrs by oligonucleotide array hybridization assay relative to control; assay type: functional
MONO-MAC-6 [16] = test: Upregulation of FCGR2B mRNA expression level in LPS-stimulated human MONO-MAC-6 cells preincubated for 30 mins followed by LPS stimulation measured after 4 hrs by qRT-PCR analysis relative to control; assay type: functional
[17] = target: T2, Acid ceramidase (Homo sapiens) (UniProt Q13510); test: Inhibition of acid ceramidase in human PBMC assessed as ratio of C16-ceramide/lipid phosphate level at 10 uM incubated for 30 mins measured after 4 hrs by HPLC method; assay type: cell-based
T2 sequence (whole entry): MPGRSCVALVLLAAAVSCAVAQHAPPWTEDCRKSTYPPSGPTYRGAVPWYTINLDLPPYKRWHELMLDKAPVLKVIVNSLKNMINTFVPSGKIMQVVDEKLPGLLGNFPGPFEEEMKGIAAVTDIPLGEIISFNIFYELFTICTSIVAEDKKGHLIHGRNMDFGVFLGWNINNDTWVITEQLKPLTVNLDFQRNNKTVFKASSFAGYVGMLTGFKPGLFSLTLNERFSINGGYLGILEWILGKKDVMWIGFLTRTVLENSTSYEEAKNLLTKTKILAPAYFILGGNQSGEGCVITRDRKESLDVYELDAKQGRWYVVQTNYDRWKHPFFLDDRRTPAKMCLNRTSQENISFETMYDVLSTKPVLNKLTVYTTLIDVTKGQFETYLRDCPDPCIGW
Method in brief: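 Human macrophages from primary culture were preincubated 30 min with 10 µM compound. They were then stimulated 4 h with mmLDL (54 µg/mL), TNFalpha (3 ng/mL) or exogenous C6-ceramide (10 µM), or left unstimulated. Individual ceramide species (C16 and C24:1) were quantified in the cell lipid extracts.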

MONO-MAC-6 [18] = test: Downregulation of PTX3 mRNA expression level in human MONO-MAC-6 cells at 5 uM incubated for 30 mins measured after 4 hrs by oligonucleotide array hybridization assay relative to control; assay type: functional; method in brief: as §1
MONO-MAC-6 [19] = test: Downregulation of PTGS2 mRNA expression level in LPS-stimulated human MONO-MAC-6 cells at 5 uM preincubated for 30 mins followed by LPS stimulation measured after 6 hrs by oligonucleotide array hybridization assay (reference value: 3.58); assay type: functional; method in brief: as §1

Question: Which “fold change (FC)” value (MONO-MAC-6 [1]) does the source give for COc1ccc(CCN(C)CCCn2c3ccccc3c3ccccc32)cc1 here?
Answer: 1.03

Question: And the “fold change (FC)” value (MONO-MAC-6 [2])?
Answer: 1.72

Question: And the “fold change (FC)” value (MONO-MAC-6 [3])?
Answer: 1.01

Question: What about the “fold change (FC)” value (MONO-MAC-6 [4]) of the same molecule?
Answer: 2.25

Question: What about the “fold change (FC)” value (MONO-MAC-6 [5]) of the same molecule?
Answer: 1.24

Question: What about the “fold change (FC)” value (MONO-MAC-6 [6]) of the same molecule?
Answer: 8.04

Question: What about the inhibition [7] of the same molecule?
Answer: inactive

Question: What about the inhibition [8] of the same molecule?
Answer: Active

Question: What about the “fold change (FC)” value (MONO-MAC-6 [9]) of the same molecule?
Answer: 1.37

Question: And the “fold change (FC)” value (MONO-MAC-6 [10])?
Answer: 7.41

Question: And the “fold change (FC)” value (MONO-MAC-6 [11])?
Answer: 1.16

Question: What about the “fold change (FC)” value (MONO-MAC-6 [12]) of the same molecule?
Answer: 6.7

Question: And the “fold change (FC)” value (MONO-MAC-6 [13])?
Answer: 1.48

Question: And the “fold change (FC)” value (MONO-MAC-6 [14])?
Answer: 1.63

Question: And the “fold change (FC)” value (MONO-MAC-6 [15])?
Answer: 1

Question: What about the “fold change (FC)” value (MONO-MAC-6 [16]) of the same molecule?
Answer: 2.93

Question: What about the Ratio [17] of the same molecule?
Answer: 0.38

Question: What about the “fold change (FC)” value (MONO-MAC-6 [18]) of the same molecule?
Answer: 1.93

Question: And the “fold change (FC)” value (MONO-MAC-6 [19])?
Answer: 1.06
